Screening data as filed in PubChem.
The list is not random: actives were taken first. Their share in the collection is about 2.7%.
Rev-erbA mod: modulators of human Rev-erb alpha DNA binding; Rev-erbα–FITC-DNA binding, fluorescence polarization, 90 min; 370,000 tested, 0.79% active; AID 1259318; activity, % at 10 µM;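 active means activity above about 14%, limit read from the data; passing the limit was not always enough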;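 further: 0% = DMSO wells with 35 nM protein and 100% = DMSO wells with 750 nM protein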
MC4R barr agon: activates human MC4R beta-arrestin recruitment; U2OS MC4R beta-arrestin complementation, luminescence; percent of melanotan II response, DMSO zero; activation, % at 8.9 µM; 360,000 tested, 0.98% active; AID 540308;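 active means activation above a per-plate cutoff, the mean activation of sample wells on that plate plus 3 SD, cut at about 8% in these data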
Target sequence (P32245 whole entry, looked up): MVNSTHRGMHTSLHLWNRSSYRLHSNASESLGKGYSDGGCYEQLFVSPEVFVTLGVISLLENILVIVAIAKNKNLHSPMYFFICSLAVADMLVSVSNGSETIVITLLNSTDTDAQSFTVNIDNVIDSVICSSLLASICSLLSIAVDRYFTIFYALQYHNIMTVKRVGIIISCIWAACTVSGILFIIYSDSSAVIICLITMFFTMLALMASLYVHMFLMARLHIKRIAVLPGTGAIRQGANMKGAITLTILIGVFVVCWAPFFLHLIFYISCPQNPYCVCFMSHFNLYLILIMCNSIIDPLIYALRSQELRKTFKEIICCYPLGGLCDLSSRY
NR2E3 ag-1: agonists of human nuclear receptor NR2E3 | GST-NR2E3/biotin-RetCOR TR-FRET, 1536-well | inhibition of corepressor binding, % at 4.78 µM | 320,000 tested, 0.12% active;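 active means percent inhibition above the cutoff of mean plus 3 SD of all tested compounds, set per screening campaign, cut at about 20% in these data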;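 further: 0% = DMSO wells and 100% = biotin wells as full block of FRET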
Target sequence (Q9Y5X4 whole entry, looked up): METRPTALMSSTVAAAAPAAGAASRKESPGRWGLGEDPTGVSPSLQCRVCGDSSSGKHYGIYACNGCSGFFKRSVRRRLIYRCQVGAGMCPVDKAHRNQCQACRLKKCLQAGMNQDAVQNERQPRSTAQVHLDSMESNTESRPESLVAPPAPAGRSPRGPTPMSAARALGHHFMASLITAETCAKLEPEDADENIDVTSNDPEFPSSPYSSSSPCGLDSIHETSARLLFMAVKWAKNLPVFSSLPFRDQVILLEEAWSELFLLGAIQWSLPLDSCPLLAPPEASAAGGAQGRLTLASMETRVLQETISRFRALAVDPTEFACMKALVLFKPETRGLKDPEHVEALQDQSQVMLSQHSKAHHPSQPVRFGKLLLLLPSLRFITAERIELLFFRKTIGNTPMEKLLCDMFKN
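Test system – NR2E3–RetCOR corepressor complex · Quantity – NR2E3 fusion 1.35 nM · Buffer or medium – Tris pH 7.5 · Incubation – Compound–protein incubation for 5 h at 4 °C · Technique – TR-FRET, Eu(K)-anti-GST donor, streptavidin-D2 acceptor, ex 340, em 617/671 nm · Evaluation – percent inhibition of 671/617 nm emission ratio versus biotin and DMSO controls · Plate – 1536-well format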
MC4R antagonist: antagonists of human melanocortin 4 receptor (MC4R) | 360,000 tested, 0.48% active | MC4R-expressing cells, MTII-stimulated cAMP, LANCE TR-FRET | inhibition, % at 6.5 µM | AID 540295 | P32245;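 active means inhibition above its plate's cutoff, the mean of tested wells on that plate plus 3 SD, cut at about 29% in these data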;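 further: 0% = Melanotan II alone and 100% = Melanotan II plus saturating MCL0020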
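system = U2OS cells with stable human MC4R expression | also added = Melanotan II challenge after compound preincubation | dosing = one concentration, 6.5 µM nominal | incubation = compound 30 min, challenge 1 h, detection 1 h | measured by = TR-FRET with Eu-cAMP and labeled anti-cAMP, 671 nm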
NR2E3 ag-2: agonists of human NR2E3 nuclear receptor; Q9Y5X4; CHO-S Gal4-NCOR/VP16-NR2E3 two-hybrid, luciferase; inhibition of corepressor binding, % at 3.98 µM; 360,000 tested, 0.35% active;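 active means inhibition above the mean of all tested compounds plus 3 SD, cut at about 70% in these data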;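 further: 0% = DMSO with NR2E3 transfected cells and 100% = cells lacking NR2E3 construct; higher means lower luciferase signal from less NR2E3 corepressor binding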
PG9 Ab binder: PG9 antibody binding by small molecule | 360,000 tested, 0.43% active | inhibition, % at 6.7 µM | TR-FRET gp120-PG9 antibody binding; in the data active means inhibition above about 8.5%
NR1D1 mod conf: Rev-erb alpha (human) modulation, hit confirmation. AID 1259319. 3,000 tested, 61% active. shares compounds with Rev-erbA mod. activation, % at 25 µM. Rev-erb alpha FITC-DNA binding, fluorescence polarization, 90 min;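 active means activation at or above a set limit, or at least 3 SD above the negative control mean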;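 further: 0% = 35 nM protein with DMSO and 100% = 750 nM protein high control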
RORg DNA counter: affects RORgamma DNA binding in a Rev-erb alpha counter-screen | shares compounds with Rev-erbA mod | purified RORgamma protein-FITC-DNA binding, fluorescence polarization | IC50, µM | 910 tested, 8% active | AID 1259320;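 active means Compounds whose fitted half-maximal concentration for disrupting protein-DNA binding is below 10 micromolar; the record names Rev-erb in its text, so the target is in doubt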
An asterisk follows results filed as active; i = inactive; / = not tested or not shown; + = active, no number.

SMILES	Rev-erbA mod	MC4R barr agon	NR2E3 ag-1	MC4R antagonist	NR2E3 ag-2	PG9 Ab binder	NR1D1 mod conf	others
Cc1cc2oc(=O)cc(COC(=O)c3n[nH]c4ccccc34)c2cc1C	22.7*	1.5	4.3	-2.1	7.1	4.8	-1.0
OCc1cn(-c2ccccc2)nc1-c1ccc(-c2nn(-c3ccccc3)cc2CO)cc1	15.6*	7.5	-0.2	1.9	20.6	-2.3	8.0
CCN(CC)c1ccc2cc(S(=O)(=O)c3ccc(Cl)cc3)c(=O)oc2c1	17.4*	-0.1	2.8	8.5	-9.7	-0.1	18.5*
CC(=O)c1sc(NC(=O)c2ccc(Cl)cc2)nc1C	25.8*	-0.4	3.8	-1.4	-46.7	2.0	17.1
COc1ccc2cc(C#N)c(Nc3cccc(F)c3)nc2c1	54.8*	0.2	0.0	18.1	-19.6	1.1	42.5*	RORg DNA counter=>40
COc1cc(C(=O)OCCn2c(=O)c3c(ncn3CCN(C)C)n(C)c2=O)cc(OC)c1OC	-1.8	-1.7	1.8	3.2	-5.5	-0.2	/
N#Cc1cccc(Cn2ccc3ccc(-c4ccc5ccn(Cc6ccccc6)c5c4)cc32)c1	15.1	/	/	/	/	/	/
COc1ccc2cc(C(=O)N/N=C/c3sc4ccccc4c3O)ccc2c1	28.0*	-2.5	-0.9	-6.1	-48.1	-6.6	26.5*
Cc1nc2scc(C)n2c(=O)c1S(=O)(=O)N1CCN(c2cccc(C(F)(F)F)c2)CC1	-0.6	-1.2	0.5	-4.3	-13.9	-1.2	/
O=C1CN(C(=O)CCN2CCOCC2)C(c2ccccc2)c2cc(Br)ccc2N1 (centres undefined)	-1.4	-0.6	0.7	-4.8	-9.1	0.7	/
CCOC(=O)NC(=O)CSc1cc(C)c2cc(C)cc(C)c2n1	-3.0	-3.6	4.4	-2.2	-16.1	5.7	/
Cc1ccc2nsnc2c1NC(=O)Cc1ccc(Cl)cc1	50.8*	-2.1	-0.7	7.6	6.5	-2.2	12.9
O=C1C(Cl)=C(NC2CCCCC2)C(=O)N1c1ccc(Cl)cc1	39.7*	-0.8	3.7	11.6	-35.2	-3.4	12.7
CC(C)Oc1ccc(CN2CCCC(CO)(Cc3ccccc3)C2)cc1CO (centres undefined)	1.5	0.2	1.7	5.3	-5.9	-1.4	/
Cc1cc(N(C)C)cc(C)c1N=Nc1cc[n+]([O-])cc1	26.7*	-3.2	/	-16.8	-1.4	-6.7	24.5*
O=C(Nc1ccccn1)c1cccc(S(=O)(=O)N2CCCCC2)c1	3.6	-0.8	2.7	2.8	-20.6	-0.2	/
Cc1cc(CN2CCOCC2)c(O)c(C2(C)CCCCC2)c1	18.4*	-0.6	-0.7	1.8	-13.1	-3.5	24.0*
Cc1cc(N/N=C/c2ccc(Cl)cc2)nc(NCc2ccccc2)n1	-8.7	-0.2	-2.8	3.9	-41.1	0.7	/
CC(C)Cn1c(N)c(C(=O)CSc2ncnc3sc4c(c23)CCCC4)c(=O)n(C)c1=O	65.1*	-0.4	0.2	1.2	-6.6	0.6	14.2
COc1ccc(CNCC2COc3ccccc3O2)cc1 (centres undefined)	-2.7	0.3	-0.5	15.0	-16.4	-0.6	/
COC(=O)c1cc2cc(Cl)ccc2nc1SC	97.8*	1.5	7.6	-8.3	-12.2	1.0	53.0*	RORg DNA counter=i
O=C(c1ccc(S(=O)(=O)N2CCCCCC2)cc1)N(c1ccccn1)C1CCCCC1	1.5	-1.8	2.8	15.2	-43.1	-2.3	/
COc1ccc(/C=N\NC(=O)c2ccccc2[N+](=O)[O-])cc1COc1c(F)c(F)c(F)c(F)c1F	19.8*	-2.8	-0.7	6.0	9.2	-1.1	13.7
O=C(CCNC(=O)c1ccccc1Cl)Nc1nc2ccc(F)cc2s1	-2.3	1.2	0.2	13.1	-40.7	0.4	/
CCOC(=O)c1sc(NC(=O)c2ccc(S(=O)(=O)N(C)C)cc2)nc1C	36.1*	-0.2	-2.8	7.4	-15.3	-2.4	38.1*	RORg DNA counter=>40
SMILES	Rev-erbA mod	MC4R barr agon	NR2E3 ag-1	MC4R antagonist	NR2E3 ag-2	PG9 Ab binder	NR1D1 mod conf	others
N/C(=N\OC(=O)c1ccccc1)c1ccccn1	2.4	-2.5	4.3	-0.1	-131.7	-2.1	/
CCCCNC(=O)c1nn2c(C(F)(F)F)cc(-c3ccc(OC)cc3)nc2c1Br	48.3*	-1.9	-0.6	3.3	-12.5	-0.6	9.1
N#C/C(=N\Nc1ccc(F)cc1)C(=O)C1CC1	-5.5	-0.9	2.0	-0.9	-14.7	-1.0	/
CC(C)Cc1nc2sc3c(SCC(N)=O)ncnc3c2c2c1CCC2	368.6*	-0.8	4.3	17.7	-25.9	-0.2	567.8*	RORg DNA counter=i
O=C(CCS(=O)(=O)c1ccc(F)cc1)Nc1nc(-c2ccncc2)cs1	-4.0	-1.1	-0.1	12.6	-6.6	-1.6	/
O=C(Cc1sc(-c2ccccc2Cl)nc1-c1ccccc1)Nc1ccccc1	8.7	1.2	1.3	12.5	2.0	-0.3	/
O=C(c1nn(-c2ccccc2)c(=O)c2ccccc12)N1CCN(c2ncccn2)CC1	-0.7	-2.5	6.2	-2.4	-24.0	-2.4	/
O=C(Nc1nc2ccccc2n1Cc1ccc(Cl)cc1)c1ccco1	27.7*	3.4	-2.8	-14.5	-4.7	-0.6	6.9
CS(=O)(=O)c1ccc2nc(NC(=O)c3cc(-c4ccccc4)nn3-c3ccccc3)sc2c1	42.4*	0.3	-0.2	4.1	1.2	0.1	18.8*
CCOC(=O)c1sc(NC(=O)Nc2ccccc2F)nc1C	3.6	3.2	-2.4	4.5	-28.0	1.9	/
CCOC(=O)Nc1nc(-c2ccccc2)c(C(=O)c2ccccc2)s1	2.4	-1.9	4.4	-16.0	7.3	1.9	/
Cc1ccc(C)c(NS(=O)(=O)c2ccc(-n3cccn3)cc2)c1	0.9	0.1	/	3.3	5.7	-1.4	/
C/C(=N\NC(=O)COc1cccc(C)c1)c1ccc2ccccc2c1O	216.9*	2.7	/	5.3	-30.2	1.0	165.3*	RORg DNA counter=>40
S=c1[nH]nc(-c2cccc(Cl)c2)n1/N=C/c1ccc(-c2ccccc2Br)o1	-5.3	-0.1	-0.7	19.1	0.8	1.3	/
COc1ccc(C(=O)Nc2ccccc2C(=O)NC(Cc2ccc(O)cc2)C(=O)NNC(=O)c2ccccc2Cl)cc1 (centres undefined)	24.2*	-1.1	-2.1	15.3	4.8	6.6	18.6*
CC(=O)c1ccc(C(=O)N2CCC(CO)(Cc3cccc(C(F)(F)F)c3)CC2)cc1	4.3	-2.8	3.5	13.6	3.7	-0.6	/
CCOC(=O)CC(=O)CSc1nc(-c2ccccc2)cc(-c2ccccc2)c1C#N	18.3	-1.9	2.2	6.2	-4.4	-1.8	/
O=C(CNC(=O)C12CC3CC(CC(C3)C1)C2)NC1=NCCS1	-0.1	-0.6	0.2	1.1	-3.4	1.1	/
